Where “and” joins values, the source holds several entries; their conditions need not be identical. Identical values can stand only once.
Test system: HEK-293T
Assay: Multiplex assay against HEK293T;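 on Population Tubulin-Different-Phenotype (%): share of the cells with healthy nuclei that show this phenotype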
Type: toxicity, cell-based
Conditions: human
Summary of the method: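 Live cells were stained at seeding with Hoechst33342, BioTracker Green Microtubule Cytoskeleton Dye, MitoTracker Red and Annexin V Alexa Fluor 680, then imaged on a CQ1 microscope at 37°C and 5% CO2 after compound addition. CellPathfinder machine-learning gating split cells into Hoechst high-intensity objects or normal cells. Normal cells were split into healthy, pyknosed or fragmented nuclei, and pyknosed cells into mitotic or apoptotic. Tubulin, mitochondrial-mass and membrane-permeability phenotypes are per cents of healthy-nucleus cells.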

[1] = 12 h, 1 µM, compound concentration 1 uM, replicate 1
[2] = 12 h, 1 µM, compound concentration 1 uM, replicate 2
[3] = 12 h, 10 µM, compound concentration 10 uM, replicate 1
[4] = 12 h, 10 µM, compound concentration 10 uM, replicate 2
[5] = 24 h, 1 µM, compound concentration 1 uM, replicate 1
[6] = 24 h, 1 µM, compound concentration 1 uM, replicate 2
[7] = 24 h, 10 µM, compound concentration 10 uM, replicate 1
[8] = 24 h, 10 µM, compound concentration 10 uM, replicate 2
[9] = 48 h, 1 µM, compound concentration 1 uM, replicate 1
[10] = 48 h, 1 µM, compound concentration 1 uM, replicate 2
[11] = 48 h, 10 µM, compound concentration 10 uM, replicate 1
[12] = 48 h, 10 µM, compound concentration 10 uM, replicate 2

Cc1ccc2c(c1)c1c(n2CCc2ccc(C)nc2)CCN(C)C1 [LATREPIRDINE]
Population Apoptotic (%) [1]: 65% | Population Fragmented Nuclei (%) [1]: 9% | Population Healthy Nuclei (%) [1]: 39% | Population Hoechst High Intensity Objects (%) [1]: 14% | Population Membrane Permeable-Phenotype (%) [1]: 0% | Population Mitochondria Different-Phenotype (%) [1]: 97% | Population Mitotic Cells (%) [1]: 34% | Population Normal (%) [1]: 85% | Population Pyknosed Nuclei (%) [1]: 51% | Population Tubulin-Different-Phenotype (%) [1]: 85% | Total Cell Count [1]: 246 | Population Apoptotic (%) [2]: 28% | Population Fragmented Nuclei (%) [2]: 6% | Population Healthy Nuclei (%) [2]: 38% | Population Hoechst High Intensity Objects (%) [2]: 2% | Population Membrane Permeable-Phenotype (%) [2]: 7% | Population Mitochondria Different-Phenotype (%) [2]: 64% | Population Mitotic Cells (%) [2]: 71% | Population Normal (%) [2]: 97% | Population Pyknosed Nuclei (%) [2]: 54% | Population Tubulin-Different-Phenotype (%) [2]: 39% | Total Cell Count [2]: 209 | Population Apoptotic (%) [3]: 89% | Population Fragmented Nuclei (%) [3]: 30% | Population Healthy Nuclei (%) [3]: 12% | Population Hoechst High Intensity Objects (%) [3]: 24% | Population Membrane Permeable-Phenotype (%) [3]: 8% | Population Mitochondria Different-Phenotype (%) [3]: 95% | Population Mitotic Cells (%) [3]: 10% | Population Normal (%) [3]: 75% | Population Pyknosed Nuclei (%) [3]: 57% | Population Tubulin-Different-Phenotype (%) [3]: 91% | Total Cell Count [3]: 251 | Population Apoptotic (%) [4]: 91% | Population Fragmented Nuclei (%) [4]: 5% | Population Healthy Nuclei (%) [4]: 13% | Population Hoechst High Intensity Objects (%) [4]: 4% | Population Mitochondria Different-Phenotype (%) [4]: 96% | Population Mitotic Cells (%) [4]: 8% | Population Normal (%) [4]: 95% | Population Pyknosed Nuclei (%) [4]: 80% | Population Tubulin-Different-Phenotype (%) [4]: 96% | Total Cell Count [4]: 194 | Population Apoptotic (%) [5]: 55% | Population Fragmented Nuclei (%) [5]: 7% | Population Healthy Nuclei (%) [5]: 42% | Population Hoechst High Intensity Objects (%) [5]: 14% | Population Membrane Permeable-Phenotype (%) [5]: 1% | Population Mitochondria Different-Phenotype (%) [5]: 96% | Population Mitotic Cells (%) [5]: 44% | Population Normal (%) [5]: 85% | Population Pyknosed Nuclei (%) [5]: 50% | Population Tubulin-Different-Phenotype (%) [5]: 87% | Total Cell Count [5]: 276 | Population Apoptotic (%) [6]: 29% | Population Fragmented Nuclei (%) [6]: 5% | Population Healthy Nuclei (%) [6]: 55% | Population Hoechst High Intensity Objects (%) [6]: 4% | Population Membrane Permeable-Phenotype (%) [6]: 11% | Population Mitochondria Different-Phenotype (%) [6]: 55% | Population Mitotic Cells (%) [6]: 70% | Population Normal (%) [6]: 95% | Population Pyknosed Nuclei (%) [6]: 39% | Population Tubulin-Different-Phenotype (%) [6]: 47% | Total Cell Count [6]: 271 | Population Apoptotic (%) [7]: 90% | Population Fragmented Nuclei (%) [7]: 35% | Population Healthy Nuclei (%) [7]: 16% | Population Hoechst High Intensity Objects (%) [7]: 24% | Population Membrane Permeable-Phenotype (%) [7]: 6% | Population Mitochondria Different-Phenotype (%) [7]: 96% | Population Mitotic Cells (%) [7]: 9% | Population Normal (%) [7]: 75% | Population Pyknosed Nuclei (%) [7]: 47% | Population Tubulin-Different-Phenotype (%) [7]: 93% | Total Cell Count [7]: 242 | Population Apoptotic (%) [8]: 93% | Population Fragmented Nuclei (%) [8]: 5% | Population Hoechst High Intensity Objects (%) [8]: 6% | Population Membrane Permeable-Phenotype (%) [8]: 2% | Population Mitochondria Different-Phenotype (%) [8]: 97% | Population Mitotic Cells (%) [8]: 6% | Population Normal (%) [8]: 93% | Population Pyknosed Nuclei (%) [8]: 77% | Population Tubulin-Different-Phenotype (%) [8]: 94% | Total Cell Count [8]: 220 | Population Apoptotic (%) [9]: 59% | Population Fragmented Nuclei (%) [9]: 11% | Population Healthy Nuclei (%) [9]: 61% | Population Hoechst High Intensity Objects (%) [9]: 10% | Population Membrane Permeable-Phenotype (%) [9]: 2% | Population Mitochondria Different-Phenotype (%) [9]: 62% | Population Mitotic Cells (%) [9]: 40% | Population Normal (%) [9]: 89% | Population Pyknosed Nuclei (%) [9]: 27% | Population Tubulin-Different-Phenotype (%) [9]: 67% | Total Cell Count [9]: 332 | Population Apoptotic (%) [10]: 32% | Population Fragmented Nuclei (%) [10]: 6% | Population Healthy Nuclei (%) [10]: 77% | Population Hoechst High Intensity Objects (%) [10]: 3% | Population Membrane Permeable-Phenotype (%) [10]: 8% | Population Mitochondria Different-Phenotype (%) [10]: 23% | Population Mitotic Cells (%) [10]: 67% | Population Normal (%) [10]: 96% | Population Pyknosed Nuclei (%) [10]: 16% | Population Tubulin-Different-Phenotype (%) [10]: 40% | Total Cell Count [10]: 413 | Population Apoptotic (%) [11]: 86% | Population Fragmented Nuclei (%) [11]: 41% | Population Healthy Nuclei (%) [11]: 21% | Population Hoechst High Intensity Objects (%) [11]: 24% | Population Mitotic Cells (%) [11]: 13% | Population Normal (%) [11]: 75% | Population Pyknosed Nuclei (%) [11]: 37% | Population Tubulin-Different-Phenotype (%) [11]: 94% | Total Cell Count [11]: 246 | Population Apoptotic (%) [12]: 87% | Population Fragmented Nuclei (%) [12]: 2% | Population Healthy Nuclei (%) [12]: 42% | Population Hoechst High Intensity Objects (%) [12]: 13% | Population Membrane Permeable-Phenotype (%) [12]: 2% | Population Mitochondria Different-Phenotype (%) [12]: 97% | Population Mitotic Cells (%) [12]: 12% | Population Normal (%) [12]: 86% | Population Pyknosed Nuclei (%) [12]: 55% | Population Tubulin-Different-Phenotype (%) [12]: 90% | Total Cell Count [12]: 198

Cc1cc(NC(=O)c2cccc(S(F)(F)(F)(F)F)c2)cc(-n2ccn3nc(-c4cccnc4)cc23)c1 [BAY-309]
Population Fragmented Nuclei (%) [3]: 16% and 13% | Population Healthy Nuclei (%) [3]: 34% and 63% | Population Hoechst High Intensity Objects (%) [3]: 16% and 9% | Population Membrane Permeable-Phenotype (%) [3]: 25% and 14% | Population Mitochondria Different-Phenotype (%) [3]: 32% and 12% | Population Mitotic Cells (%) [3]: 34% and 83% | Population Normal (%) [3]: 83% and 90% | Population Pyknosed Nuclei (%) [3]: 48% and 23% | Population Tubulin-Different-Phenotype (%) [3]: 86% and 41% | Total Cell Count [3]: 619 and 653 | Population Fragmented Nuclei (%) [4]: 3% and 2% | Population Healthy Nuclei (%) [4]: 87% and 72% | Population Hoechst High Intensity Objects (%) [4]: 2% and 4% | Population Membrane Permeable-Phenotype (%) [4]: 16% and 17% | Population Mitotic Cells (%) [4]: 92% and 54% | Population Normal (%) [4]: 97% and 95% | Population Tubulin-Different-Phenotype (%) [4]: 59% and 98% | Total Cell Count [4]: 1524 and 975 | Population Fragmented Nuclei (%) [7]: 19% and 9% | Population Healthy Nuclei (%) [7]: 29% and 77% | Population Hoechst High Intensity Objects (%) [7]: 16% and 7% | Population Membrane Permeable-Phenotype (%) [7]: 10% and 21% | Population Normal (%) [7]: 83% and 92% | Population Tubulin-Different-Phenotype (%) [7]: 85% and 66% | Total Cell Count [7]: 590 and 755 | Population Healthy Nuclei (%) [8]: 79% and 66% | Population Hoechst High Intensity Objects (%) [8]: 3% and 6% | Population Mitotic Cells (%) [8]: 94% and 45% | Population Normal (%) [8]: 96% and 93% | Population Tubulin-Different-Phenotype (%) [8]: 67% and 98% | Total Cell Count [8]: 2348 and 996
